Article PMC9532533 (Acta Pharmaceutica Sinica. B, 2022)

Assays:
32D KIT V559D cells = assay: Antiproliferation assay, 32D KIT V559D cells; assay type: cell-based, murine; settings: Mus musculus, read-out: GI50, V559D
[1] = test system: 32D KIT V559D/V654A cells; assay: Antiproliferation assay, 32D KIT V559D/V654A cells; assay type: cell-based, murine; settings: Mus musculus, read-out: GI50, V559D/V654A
[2] = test system: 32D KIT V559D/N822K cells; assay: Antiproliferation assay, 32D KIT V559D/N822K cells; assay type: cell-based, murine; settings: Mus musculus, read-out: GI50, V559D/N822K
32D cells = assay: Antiproliferation assay, normal parent 32D cells; assay type: cell-based, murine; settings: Mus musculus, read-out: 32D cells (GI50, nmol/L)
[3] = test system: phosphorylation of KIT^D816V and downstream STAT3 and ERK; assay: Western blot of KIT signaling in 32D KIT^D816V cells; assay type: cell-based, murine; settings: 4-h treatment
Pharmacokinetics in mice = assay type: in vivo, male ICR (CD-1) mice; settings: male, ICR (CD-1), mouse, plasma; for AUC(0-t) / half-life: po, 10 mg/kg
Procedure, shortened: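 Male ICR (CD-1) mice, n = 3 per route, each given a single dose of test compound: 2 mg/kg i.v. or 10 mg/kg p.o. Plasma drug levels measured by LC/MS/MS, and key PK parameters derived from these concentration data.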

32D KIT^D816V xenografts = assay: In vivo antitumor efficacy, 32D KIT^D816V xenograft; parameters: species or system nude mice; settings: i.g., BID × 12; for mortality and body weight loss: whole period of treatment

## Cc1ccc(C(=O)NCc2ccsc2)cc1C#Cc1cn(C(C)C)c2ncnc(N)c12 [Compound 54]
32D KIT V559D cells
  GI50: 0.09 nM
[1]
  GI50: 1.1 nM
[2]
  GI50: 0.8 nM
32D cells
  GI50: > 1000 nmol/L
[3]
  inhibition of phosphorylation of KIT^D816V and downstream STAT3 and ERK: potent inhibition effects
Pharmacokinetics in mice; oral, 10 mpk
  bioavailability: 29.9%
Pharmacokinetics in mice
  AUC(0-t): 1280 ng·h/mL
  half-life: 2.29 h
32D KIT^D816V xenografts; 20 mg/kg
  TGI (tumor growth inhibition): 45%
32D KIT^D816V xenografts; 40 mg/kg
  TGI (tumor growth inhibition): 71%
32D KIT^D816V xenografts
  mortality and body weight loss: no mortality or obvious body weight loss

## COCCn1cc(C#Cc2cc(C(=O)NCc3ccsc3)ccc2C)c2c(N)ncnc21 [Compound 57]
[3]
  inhibition of phosphorylation of KIT^D816V and downstream STAT3 and ERK: potent inhibition effects
Pharmacokinetics in mice
  AUC(0-t): 233 ng·h/mL
  half-life: 1.34 h
32D KIT^D816V xenografts; high dose group 100 mg/kg
  suppression of growth of 32D KIT^D816V xenografts: 50%
32D KIT^D816V xenografts
  mortality and body weight loss: no mortality or obvious body weight loss

## CCn1c(=O)c(-c2cc(NC(=O)Nc3ccccc3)c(F)cc2Br)cc2cnc(NC)cc21 [Ripretinib, ripretinib, reference compound]
32D KIT^D816V xenografts
  mortality and body weight loss: no mortality or obvious body weight loss
